# Measured values from ChEMBL document CHEMBL3351994, “Synthesis and biological evaluation of novel millepachine derivatives as a new class of tubulin polymerization inhibitors” (J Med Chem, 2014).
# pIC50: −log10 of the molar value.
# Key:
# HepG2 [1] = assay: Induction of apoptosis in human HepG2 cells assessed as necrotic cells at 100 nM after 24 hrs by annexin-V-FITC and propidium iodide staining based flow cytometry (reference value: 2.16%); type: functional
# Method in brief: (§1)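 HepG2 cells treated with 50, 100 or 200 nM compound or DMSO vehicle for 24 or 48 h at 37 °C. Labeled with annexin-V-FITC and PI and analyzed by flow cytometry. Cells classified as early apoptotic (annexin-V+/PI−), late apoptotic (annexin-V+/PI+) or necrotic (annexin-V−/PI+).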
# HepG2 [2] = assay: Induction of apoptosis in human HepG2 cells assessed as viable cells at 100 nM after 24 hrs by annexin-V-FITC and propidium iodide staining based flow cytometry (reference value: 93.2%); type: functional; conditions: HepG2, 24 h, read-out: Activity
# HepG2 [3] = assay: Induction of apoptosis in human HepG2 cells assessed as late apoptotic cells at 50 nM after 48 hrs by annexin-V-FITC and propidium iodide staining based flow cytometry (reference value: 1.03%); type: functional; method in brief: as §1
# HepG2 [4] = assay: Induction of cell cycle arrest in human HepG2 cells assessed as accumulation at G0/G1 phase at 100 nM after 24 hrs by propidium iodide staining based flow cytometry (reference value: 58.2%); type: functional
# Rattus norvegicus [5] = assay: Volume of distribution at steady state in rat at 9 mg/kg, po; type: ADME, organism-based; set-up: dose 9 mg/kg, route oral; conditions: in vivo
# [6] = Antiproliferative activity against taxol resistant human […] cells assessed as inhibition of cell proliferation after 48 hrs by MTT assay; type: functional, cell-based; conditions: A2780, 48 h
# Method in brief: (§2)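 Cells grown at 37 °C in humidified 5% CO2. K562, C26 and HCT lines in RPMI-1640; other lines in DMEM; both media with 10% FBS, penicillin and streptomycin. 1000 cells/well seeded, incubated overnight, then compound at various doses for 48 h. MTT added for 4 h, formazan dissolved in DMSO, absorbance read at 590 nm. IC50 from dose–response curves, mean ± SEM of at least three independent experiments.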
# HepG2 [7] = assay: Antiproliferative activity against human HepG2 cells assessed as inhibition of cell proliferation after 48 hrs by MTT assay; type: functional, cell-based; conditions: hepg2; method in brief: as §2
# Rattus norvegicus [8] = assay: Systemic clearance in rat at 9 mg/kg, po; type: ADME, organism-based; set-up: dose 9 mg/kg, route oral; conditions: in vivo
# [9] = Antiproliferative activity against human A2780S cells assessed as inhibition of cell proliferation after 48 hrs by MTT assay; type: functional, cell-based; conditions: A2780, 48 h
# Method in brief: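 Cells grown in DMEM with 10% FBS, penicillin/streptomycin at 37 °C, 5% CO2. 1000 cells/well seeded, incubated overnight, then exposed to various doses for 48 h. MTT added for 4 h, formazan dissolved in DMSO, absorbance read at 590 nm. IC50 = concentration inhibiting proliferation by 50%, mean ± SEM of dose–response curves from at least three independent experiments.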
# HepG2 [10] = assay: Induction of apoptosis in human HepG2 cells assessed as necrotic cells at 200 nM after 48 hrs by annexin-V-FITC and propidium iodide staining based flow cytometry (reference value: 2.16%); type: functional
# [11] = Volume of distribution at steady state in rat at 2.25 mg/kg, iv; type: ADME, organism-based; set-up: dose 2.25 mg/kg, route intravenous; conditions: in vivo, read-out: Vdss
# HepG2 [12] = assay: Induction of apoptosis in human HepG2 cells assessed as necrotic cells at 50 nM after 24 hrs by annexin-V-FITC and propidium iodide staining based flow cytometry (reference value: 2.16%); type: functional
# [13] = Antiproliferative activity against human HCT8 cells assessed as inhibition of cell proliferation after 48 hrs by MTT assay; type: functional, cell-based; conditions: HCT-8, 48 h; method in brief: as §2
# HepG2 [14] = assay: Induction of apoptosis in human HepG2 cells assessed as necrotic cells at 100 nM after 48 hrs by annexin-V-FITC and propidium iodide staining based flow cytometry (reference value: 2.16%); type: functional; method in brief: as §1
# HepG2 [15] = assay: Induction of apoptosis in human HepG2 cells assessed as late apoptotic cells at 50 nM after 24 hrs by annexin-V-FITC and propidium iodide staining based flow cytometry (reference value: 1.03%); type: functional; method in brief: as §1
# [16] = Antiproliferative activity against human DLD1 cells assessed as inhibition of cell proliferation after 48 hrs by MTT assay; type: functional, cell-based; conditions: DLD-1, 48 h; method in brief: as §2
# HepG2 [17] = assay: Induction of apoptosis in human HepG2 cells assessed as viable cells at 200 nM after 48 hrs by annexin-V-FITC and propidium iodide staining based flow cytometry (reference value: 93.2%); type: functional; conditions: HepG2, 48 h, read-out: Activity
# HepG2 [18] = assay: Induction of apoptosis in human HepG2 cells assessed as viable cells at 200 nM after 24 hrs by annexin-V-FITC and propidium iodide staining based flow cytometry (reference value: 93.2%); type: functional; conditions: HepG2, 24 h, read-out: Activity
# A2780 = assay: Resistance index, ratio of IC50 for taxol resistant human […] cells to IC50 for parental human […] cells; type: functional
# HepG2 [19] = assay: Induction of apoptosis in human HepG2 cells assessed as early apoptotic cells at 100 nM after 24 hrs by annexin-V-FITC and propidium iodide staining based flow cytometry (reference value: 3.63%); type: functional; method in brief: as §1
# NCI-H358 = assay: Antiproliferative activity against human NCI-H358 cells assessed as inhibition of cell proliferation after 48 hrs by MTT assay; type: functional, cell-based; conditions: NCI-H358, 48 h; method in brief: as §2
# HCT-8 = assay: Resistance index, ratio of IC50 for taxol resistant human HCT8 cells to IC50 for parental human HCT8 cells; type: functional
# MCF7 = assay: Antiproliferative activity against human MCF7 cells assessed as inhibition of cell proliferation after 48 hrs by MTT assay; type: functional, cell-based; conditions: MCF7, 48 h; method in brief: as §2
# Rattus norvegicus [20] = assay: AUC in rat at 2.25 mg/kg, iv; type: ADME, organism-based, Plasma; set-up: dose 2.25 mg/kg, route intravenous; conditions: in vivo
# Method in brief: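 Rat pharmacokinetics; oral and intravenous dosing, with group sizes of 5, 5 and 4 rats. Parameters derived: systemic clearance, volume of distribution, area under the plasma concentration–time curve, maximum plasma concentration and percent oral bioavailability.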
# HUVEC = assay: Cytotoxicity in HUVECs after 48 hrs by MTT assay; type: cell-based; conditions: Homo sapiens
# Method in brief: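 HUVEC proliferation measured by MTT after 48 h exposure. IC50 derived from the dose–response.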
# HepG2 [21] = assay: Induction of apoptosis in human HepG2 cells assessed as late apoptotic cells at 100 nM after 48 hrs by annexin-V-FITC and propidium iodide staining based flow cytometry (reference value: 1.03%); type: functional; method in brief: as §1
# [22] = Antiproliferative activity against cisplatin resistant human […] cells assessed as inhibition of cell proliferation after 48 hrs by MTT assay; type: functional, cell-based; conditions: A2780cisR; method in brief: as §2
# [23] = Antiproliferative activity against mouse C26 cells assessed as inhibition of cell proliferation after 48 hrs by MTT assay; type: functional, cell-based; conditions: C26, 48 h; method in brief: as §2
# HepG2 [24] = assay: Induction of apoptosis in human HepG2 cells assessed as early apoptotic cells at 100 nM after 48 hrs by annexin-V-FITC and propidium iodide staining based flow cytometry (reference value: 3.63%); type: functional; method in brief: as §1
# HepG2 [25] = assay: Induction of cell cycle arrest in human HepG2 cells assessed as accumulation at G0/G1 phase at 200 nM after 24 hrs by propidium iodide staining based flow cytometry (reference value: 58.2%); type: functional
# HepG2 [26] = assay: Induction of apoptosis in human HepG2 cells assessed as viable cells at 50 nM after 48 hrs by annexin-V-FITC and propidium iodide staining based flow cytometry (reference value: 93.2%); type: functional; conditions: HepG2, 48 h, read-out: Activity
# HepG2 [27] = assay: Induction of apoptosis in human HepG2 cells assessed as early apoptotic cells at 50 nM after 48 hrs by annexin-V-FITC and propidium iodide staining based flow cytometry (reference value: 3.63%); type: functional; method in brief: as §1
smiles,measurement,setting,value
COc1ccc(/C=C/C(=O)c2ccc(OC)c3c2OC(C)(C)C=C3)cc1N,Activity,HepG2 [1],3.83%
same,viability at 0.1 µM,HepG2 [2],74.1%
same,Activity,HepG2 [3],17.69%
same,Activity,HepG2 [4],34.8%
same,Vdss,Rattus norvegicus [5],25 L/kg
same,pIC50,[6],7.08
same,pIC50,HepG2 [7],8.10
same,CL,Rattus norvegicus [8],98.3 mL/min/kg
same,pIC50,[9],7.70
same,Activity,HepG2 [10],3.54%
same,Vd,[11],21 L/kg
same,Activity,HepG2 [12],4.71%
same,pIC50,[13],7.80
same,Activity,HepG2 [14],5.45%
same,Activity,HepG2 [15],4.28%
same,pIC50,[16],7.74
same,viability at 0.2 µM,HepG2 [17],41.7%
same,viability at 0.2 µM,HepG2 [18],63.1%
same,Ratio IC50,A2780,4.2
same,Activity,HepG2 [19],9.65%
same,pIC50,NCI-H358,7.92
same,Ratio IC50,HCT-8,9.5
same,pIC50,MCF7,7.57
same,AUC,Rattus norvegicus [20],1810 ng·h/mL
same,pIC50,HUVEC,6.35
same,Activity,HepG2 [21],29.45%
same,pIC50,[22],7.85
same,pIC50,[23],7.59
same,Activity,HepG2 [24],16.34%
same,Activity,HepG2 [25],37.6%
same,viability at 0.05 µM,HepG2 [26],66.1%
same,Activity,HepG2 [27],13.45%
